According to ChEMBL document CHEMBL3425429:
The source made the active and inactive calls. The rule behind the calls is not given here.

Key:
[1] = system: MDA-MB-231; assay: cells; conditions: Homo sapiens, MDA-MB-231, 72 h
[2] = system: HepG2; assay: cells; conditions: Homo sapiens, HepG2, 72 h
[3] = system: MDA-MB-231; assay: Antitumor activity against human MDA-MB-231 cells xenografted in SCID mouse assessed as tumor growth inhibition at 10 mg/kg/week, iv administered for 18 days measured every 3 days during compound dosing; type: functional, organism-based
Summary of the method: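 SCID mice (5–6 weeks) given subcutaneous injections of 5 ×10^6 MDA-MB-231 cells; at 150–200 mm3 tumors, randomized into 6 groups of 6; oral daily dosing (vehicle 25% PEG400 + 5% DMSO in sterile water), paclitaxel 10 mg/kg/week by tail vein; tumors measured every 3 days, volume = ab²/2; side effects monitored daily.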

[4] = target: Proto-oncogene tyrosine-protein kinase Src (Homo sapiens, UniProt P12931)
[5] = system: MDA-MB-231; assay: Potency index, ratio of dasatinib IC50 to compound IC50 for human MDA-MB-231 cells; type: functional
[6] = system: MDA-MB-231; assay: Potency index, ratio of ponatinib IC50 to compound IC50 for human MDA-MB-231 cells; type: functional
[7] = system: MDA-MB-231; assay: Induction of apoptosis in human MDA-MB-231 cells assessed as early apoptotic cells at 0.3 uM after 48 hrs by annexin V-FITC/propidium iodide staining-based flow cytometric analysis (reference value: […]); type: functional
[8] = system: MDA-MB-231; assay: Induction of apoptosis in human MDA-MB-231 cells assessed as late apoptotic cells at 0.3 uM after 48 hrs by annexin V-FITC/propidium iodide staining-based flow cytometric analysis (reference value: 4.25%); type: functional
[9] = system: MDA-MB-231; assay: Induction of apoptosis in human MDA-MB-231 cells assessed as viable cells at 0.3 uM after 48 hrs by annexin V-FITC/propidium iodide staining-based flow cytometric analysis (reference value: 94.4%); type: functional; conditions: MDA-MB-231, 48 h, read-out: Activity
[10] = system: MDA-MB-231; assay: Cell cycle arrest in human MDA-MB-231 cells assessed as accumulation at G0/G1 phase at 0.3 uM after 24 to 48 hrs by flow cytometric analysis; type: functional, cell-based
[11] = system: MDA-MB-231; assay: Antimigratory activity against human MDA-MB-231 cells at 0.03 to 0.3 uM after 20 hrs by wound healing assay; type: functional, cell-based
Summary of the method: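 MDA-MB-231 monolayers grown to confluence, scratched with a sterile pipet tip, rinsed with saline, then kept in DMEM containing vehicle or compound; wound images taken after 20 h and analysed.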

[12] = system: MDA-MB-231; assay: Antiinvasive activity against human MDA-MB-231 cells at 0.1 uM after 24 hrs by transwell assay; type: functional, cell-based
[13] = system: MDA-MB-231; assay: Inhibition of ERK phosphorylation in human MDA-MB-231 cells at 0.001 to 1 uM after 20 hrs by Western blot analysis; type: cell-based
Summary of the method: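 MDA-MB-231 cells exposed to a concentration series for 20 h at 37 °C, then washed in ice-cold saline and lysed in RIPA buffer with protease cocktail. Lysates were cleared at 12 000 rpm for 10 min at 4 °C and protein measured by Bradford. Equal protein was run on SDS-PAGE, transferred to PVDF and immunoblotted for phospho-proteins.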

[14] = system: MDA-MB-231; assay: Effect on AKT phosphorylation in human MDA-MB-231 cells at 0.001 to 1 uM after 20 hrs by Western blot analysis; type: cell-based
Summary of the method: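 MDA-MB-231 cells exposed to a concentration series for 20 h at 37 °C, lysed in RIPA with protease inhibitor cocktail, cleared by centrifugation, protein quantified by Bradford, resolved by SDS-PAGE, transferred to PVDF and immunoblotted.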

[15] = system: MDA-MB-231; assay: Antiproliferative activity against human MDA-MB-231 cells assessed as inhibition of colony formation at >0.01 uM after 12 days by crystal violet staining-based assay; type: functional, cell-based
Summary of the method: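 MDA-MB-231 cells plated at 5000 per well and treated the next day with vehicle or compound, medium refreshed every 4 days; after 12 days, colonies fixed in methanol, crystal violet stained and photographed.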

[16] = system: MDA-MB-231; assay: Antitumor activity against human MDA-MB-231 cells xenografted in SCID mouse assessed as tumor growth inhibition at 40 mg/kg/day administered for 18 days measured every 3 days during compound dosing; type: functional, organism-based
[17] = system: MDA-MB-231; assay: Induction of apoptosis in human MDA-MB-231 cells assessed as early apoptotic cells at 0.3 uM after 24 hrs by annexin V-FITC/propidium iodide staining-based flow cytometric analysis (reference value: 1.58%); type: functional
[18] = system: MDA-MB-231; assay: Induction of apoptosis in human MDA-MB-231 cells assessed as late apoptotic cells at 0.3 uM after 24 hrs by annexin V-FITC/propidium iodide staining-based flow cytometric analysis (reference value: 2.67%); type: functional
[19] = system: MDA-MB-231; assay: Induction of apoptosis in human MDA-MB-231 cells assessed as viable cells at 0.3 uM after 24 hrs by annexin V-FITC/propidium iodide staining-based flow cytometric analysis (reference value: 95.5%); type: functional; conditions: MDA-MB-231, 24 h, read-out: Activity

Chain of Proto-oncogene tyrosine-protein kinase Src (P12931 2-536 limits assumed): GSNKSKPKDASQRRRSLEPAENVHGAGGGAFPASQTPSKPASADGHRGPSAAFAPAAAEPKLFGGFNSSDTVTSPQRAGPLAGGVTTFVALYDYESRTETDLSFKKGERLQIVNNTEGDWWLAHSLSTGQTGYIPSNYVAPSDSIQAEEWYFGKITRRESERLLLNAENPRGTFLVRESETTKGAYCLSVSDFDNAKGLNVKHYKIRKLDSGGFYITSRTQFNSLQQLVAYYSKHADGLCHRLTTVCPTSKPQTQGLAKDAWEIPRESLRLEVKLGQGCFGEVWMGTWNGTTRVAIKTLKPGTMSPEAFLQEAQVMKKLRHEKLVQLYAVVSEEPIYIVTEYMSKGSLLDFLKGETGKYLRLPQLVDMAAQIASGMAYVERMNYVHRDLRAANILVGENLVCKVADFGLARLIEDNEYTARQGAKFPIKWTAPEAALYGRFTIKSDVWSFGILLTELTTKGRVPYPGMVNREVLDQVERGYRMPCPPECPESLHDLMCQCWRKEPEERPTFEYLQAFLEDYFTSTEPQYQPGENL

Cc1ccc(C(=O)Nc2ccc(CN3CCN(C)CC3)c(C(F)(F)F)c2)cc1C#Cc1nn(C2CCCC2)c2ncnc(N)c12
IC50 [1]: 65 nM
IC50 [2]: > 5000 nM

CCn1nc(C#Cc2cc(C(=O)Nc3ccc(CN4CCN(C)CC4)c(C(F)(F)F)c3)ccc2OC)c2c(N)ncnc21
IC50 [1]: 321 nM
IC50 [2]: 4640 nM

Cc1ccc(C(=O)Nc2ccc(CN3CCN(C)CC3)c(C(F)(F)F)c2)cc1C#Cc1nn(C2CCC2)c2ncnc(N)c12
IC50 [1]: 28 nM
IC50 [2]: > 5000 nM

CC(=O)O[C@H]1C(=O)[C@@]2(C)[C@H]([C@H](OC(=O)c3ccccc3)[C@]3(O)C[C@H](OC(=O)[C@H](O)[C@@H](NC(=O)c4ccccc4)c4ccccc4)C(C)=C1C3(C)C)[C@]1(OC(C)=O)CO[C@@H]1C[C@@H]2O
TGI [3]: Active

CCn1nc(C#Cc2cc(C(=O)Nc3ccc(CN4CCN(C)CC4)c(C(F)(F)F)c3)ccc2O)c2c(N)ncnc21
IC50 [1]: > 5000 nM
IC50 [2]: > 5000 nM

Cc1ccc(C(=O)Nc2cccc(C(F)(F)F)c2)cc1C#Cc1nn(C(C)C)c2ncnc(N)c12
IC50 [1]: 103 nM
IC50 [2]: > 5000 nM

Cc1ccc(C(=O)Nc2ccc(CN3CCN(C)CC3)c(C(F)(F)F)c2)cc1C#Cc1nn(C(C)C)c2ncnc(N)c12
IC50 [4]: 2 nM
Ratio IC50 [5]: 2.5
Ratio IC50 [6]: 2.5
IC50 [1]: 69 nM
IC50 [2]: > 5000 nM

CCN1CCN(Cc2ccc(NC(=O)c3ccc(C)c(C#Cc4nn(C(C)C)c5ncnc(N)c45)c3)cc2C(F)(F)F)CC1
IC50 [4]: 2 nM
IC50 [1]: 56 nM
IC50 [2]: > 5000 nM

Cc1ccc(C(=O)Nc2ccc(CN3CCN(C)CC3)c(C(F)(F)F)c2)cc1C#Cc1nn(C2CCNCC2)c2ncnc(N)c12
IC50 [4]: 12 nM
IC50 [2]: > 5000 nM

Cc1ccc(C(=O)Nc2ccc(CN3CCN(C)CC3)c(Cl)c2)cc1C#Cc1nn(C(C)C)c2ncnc(N)c12
IC50 [4]: 2 nM
IC50 [1]: 57 nM
IC50 [2]: 3540 nM

Cc1ccc(C(=O)Nc2ccc(CN3CCN(C)CC3)c(C(F)(F)F)c2)cc1C#Cc1cnc2cccnn12 [PONATINIB]
IC50 [1]: 156 nM
IC50 [2]: > 5000 nM

Cc1ccc(C(=O)Nc2ccc(CN3CCN(C)CC3)c(C(F)(F)F)c2)cc1C#Cc1nn(C)c2ncnc(N)c12
IC50 [1]: 20 nM
IC50 [2]: > 5000 nM

CCn1nc(C#Cc2cccc(C(=O)Nc3ccc(CN4CCN(C)CC4)c(C(F)(F)F)c3)c2)c2c(N)ncnc21
IC50 [1]: 24 nM
IC50 [2]: > 5000 nM

Cc1ccc(C(=O)Nc2ccc(CN3CCN(CCO)CC3)c(C(F)(F)F)c2)cc1C#Cc1nn(C(C)C)c2ncnc(N)c12
IC50 [4]: 4 nM
IC50 [1]: 50 nM
IC50 [2]: 1770 nM

CCc1ccc(C(=O)Nc2ccc(CN3CCN(C)CC3)c(C(F)(F)F)c2)cc1C#Cc1nn(CC)c2ncnc(N)c12
IC50 [1]: 418 nM
IC50 [2]: > 5000 nM

Cc1nc(Nc2ncc(C(=O)Nc3c(C)cccc3Cl)s2)cc(N2CCN(CCO)CC2)n1.O [DASATINIB]
Activity [7]: 6.31%
Activity [8]: 9.84%
viability at 0.3 µM [9]: 82.9%
Activity [10]: Active
Activity [11]: Active
Activity [12]: Active
inhibition [13]: inactive
Activity [14]: inactive
inhibition [15]: Active
TGI [16]: Active
Activity [17]: 2.64%
Activity [18]: 4.73%
viability at 0.3 µM [19]: 90.4%
IC50 [1]: 178 nM
IC50 [2]: > 5000 nM

C=CC(=O)N1CCC(n2nc(C#Cc3cc(C(=O)Nc4ccc(CN5CCN(C)CC5)c(C(F)(F)F)c4)ccc3C)c3c(N)ncnc32)CC1
IC50 [1]: 14 nM
IC50 [2]: > 5000 nM

CCn1nc(C#Cc2cc(C(=O)Nc3ccc(CN4CCN(C)CC4)c(C(F)(F)F)c3)ccc2C(C)C)c2c(N)ncnc21
IC50 [4]: 1410 nM
IC50 [1]: 1220 nM
IC50 [2]: > 5000 nM

CCn1nc(C#Cc2cc(C(=O)Nc3ccc(CN4CCN(C)CC4)c(C(F)(F)F)c3)ccc2Cl)c2c(N)ncnc21
IC50 [1]: 52 nM
IC50 [2]: > 5000 nM

CCn1nc(C#Cc2cc(C(=O)Nc3ccc(CN4CCN(C)CC4)c(C(F)(F)F)c3)ccc2F)c2c(N)ncnc21
IC50 [1]: 1740 nM
IC50 [2]: > 5000 nM

Cc1ccc(C(=O)Nc2ccc(CN3CCN(C)CC3)cc2)cc1C#Cc1nn(C(C)C)c2ncnc(N)c12
IC50 [1]: 270 nM
IC50 [2]: 4700 nM

Cc1ccc(C(=O)Nc2ccc(CN3CCN(C)CC3)c(Br)c2)cc1C#Cc1nn(C(C)C)c2ncnc(N)c12
IC50 [4]: 1 nM
IC50 [1]: 40 nM
IC50 [2]: 1830 nM

COCn1nc(C#Cc2cc(C(=O)Nc3ccc(CN4CCN(C)CC4)c(C(F)(F)F)c3)ccc2C)c2c(N)ncnc21
IC50 [1]: 51 nM
IC50 [2]: > 5000 nM

Cc1ccc(C(=O)Nc2ccc(CN3CCOCC3)c(C(F)(F)F)c2)cc1C#Cc1nn(C(C)C)c2ncnc(N)c12
IC50 [4]: 21 nM
IC50 [1]: 1520 nM
IC50 [2]: > 5000 nM

Cc1ccc(C(=O)Nc2ccc(CN3CCN(C)CC3)c(C(F)(F)F)c2)cc1C#Cc1nn(C2CCN(C(=O)OC(C)(C)C)CC2)c2ncnc(N)c12
IC50 [1]: 145 nM
IC50 [2]: > 5000 nM
